The results in this text go back to ChEMBL document CHEMBL4627291, “A bicyclic pentapeptide-based highly potent and selective pan-SIRT1/2/3 inhibitor harboring Nε-thioacetyl-lysine” (Bioorg Med Chem, 2020).

In general, IC50 refers to the midpoint of a concentration-inhibition curve.

Data set [1] concerns MCF7. Description: Antiproliferative activity against human MCF7 cells assessed as cell growth inhibition measured up to 72 hrs by MTT assay. It counts as functional, cell-based. Put shortly: (§1)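 MCF-7 cells, 5 x 10³ per well, grown overnight in DMEM with 10% FBS, then exposed at 37 °C to 0, 5, 12.5, 25, 50 or 100 μM final (water stock) for 24, 48 or 72 h. Afterwards, PBS wash, MTT at 0.5 mg/mL final for 4 h at 37 °C, DMSO solubilization, absorbance at 568 nm; mean of five measurements.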
On the technique in general: Tetrazolium dyes change colour on reduction, which living cells bring about.

The subject of another data set is SK-MEL-2. The data set is described as follows: Antiproliferative activity against human SK-MEL-2 cells assessed as cell growth inhibition measured up to 72 hrs by MTT assay. It counts as functional, cell-based. Put shortly: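 SK-MEL-2 melanoma cells, 5 x 10³ per well, grown overnight in MEM with 10% FBS, then exposed at 37 °C to 0, 5, 12.5, 25, 50 or 100 μM final (water stock) for 24, 48 or 72 h. Afterwards, PBS wash, MTT at 0.5 mg/mL final for 4 h at 37 °C, DMSO solubilization, A568 read; mean of five measurements.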

Data set [2] addresses T1, NAD-dependent protein deacetylase sirtuin-3, mitochondrial (Homo sapiens, UniProt Q9NTG7).
T1 sequence (Q9NTG7 whole entry): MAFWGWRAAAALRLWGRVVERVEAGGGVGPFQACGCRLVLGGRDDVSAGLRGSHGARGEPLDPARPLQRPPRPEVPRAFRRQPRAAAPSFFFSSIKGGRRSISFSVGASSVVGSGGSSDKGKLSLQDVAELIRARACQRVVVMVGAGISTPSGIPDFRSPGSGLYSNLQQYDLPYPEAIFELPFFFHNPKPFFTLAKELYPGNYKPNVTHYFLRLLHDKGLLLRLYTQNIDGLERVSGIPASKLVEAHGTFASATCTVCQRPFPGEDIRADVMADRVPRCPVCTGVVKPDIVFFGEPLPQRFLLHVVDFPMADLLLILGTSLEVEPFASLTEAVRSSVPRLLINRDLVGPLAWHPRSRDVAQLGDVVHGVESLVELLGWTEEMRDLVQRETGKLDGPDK
The data set is described as follows: Inhibition of His6-tagged human SIRT3 deacetylation activity using SIRT3 acetyl-lysine as substrate substrate in presence of beta-NAD+ after 10 mins by reversed-phase HPLC analysis.

Data set [3] concerns the target T2, NAD-dependent protein deacetylase sirtuin-2 (Homo sapiens, UniProt Q8IXJ6).
T2 sequence (Q8IXJ6 whole entry): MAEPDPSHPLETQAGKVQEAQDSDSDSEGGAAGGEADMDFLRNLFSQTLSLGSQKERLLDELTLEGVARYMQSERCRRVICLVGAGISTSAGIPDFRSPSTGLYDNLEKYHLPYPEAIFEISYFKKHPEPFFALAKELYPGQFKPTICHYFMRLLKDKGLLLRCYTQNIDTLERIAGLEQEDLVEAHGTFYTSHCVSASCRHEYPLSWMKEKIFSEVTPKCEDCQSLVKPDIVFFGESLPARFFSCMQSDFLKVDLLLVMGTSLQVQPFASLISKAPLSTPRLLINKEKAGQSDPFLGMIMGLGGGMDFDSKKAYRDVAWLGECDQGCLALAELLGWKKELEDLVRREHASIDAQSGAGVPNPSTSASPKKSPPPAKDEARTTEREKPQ
The data set is described as follows: Inhibition of His6-tagged human SIRT2 deacetylation activity using SIRT1 acetyl-lysine as substrate in presence of beta-NAD+ after 12 mins by reversed-phase HPLC analysis. Put shortly:
(§2)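 Buffer: 50 mM Hepes pH 8.0, 137 mM NaCl, 2.7 mM KCl, 1 mM MgCl₂, 1 mM DTT, 0.5 mM β-NAD⁺, p53 380-384 K382-acetyl pentapeptide. SIRT1 runs use 0.3 mM peptide, 320 nM His₆- or GST-SIRT1, 10 min. SIRT2 runs use 0.39 mM peptide, 309 nM His₆-SIRT2, 12 min. Reactions run at 37 °C, quenched with HCl/acetic acid, read by C18 HPLC at 214 nm, turnover <10%. IC50 from Dixon plots.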

Data set [4] addresses T3, NAD-dependent protein deacetylase sirtuin-7 (Homo sapiens, UniProt Q9NRC8).
T3 sequence (Q9NRC8 whole entry): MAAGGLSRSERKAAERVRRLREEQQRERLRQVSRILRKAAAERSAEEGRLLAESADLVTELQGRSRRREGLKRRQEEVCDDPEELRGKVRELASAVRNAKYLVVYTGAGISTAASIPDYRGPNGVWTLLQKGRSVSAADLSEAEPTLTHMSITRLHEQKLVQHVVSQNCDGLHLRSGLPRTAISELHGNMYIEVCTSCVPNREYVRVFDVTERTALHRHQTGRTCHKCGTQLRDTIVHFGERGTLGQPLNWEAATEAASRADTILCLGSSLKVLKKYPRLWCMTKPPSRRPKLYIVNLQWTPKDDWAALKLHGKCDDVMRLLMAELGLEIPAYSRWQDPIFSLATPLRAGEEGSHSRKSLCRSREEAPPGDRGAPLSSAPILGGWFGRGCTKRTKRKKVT
Description: Inhibition of tRNA-activated His6-tagged human SIRT7 deacetylation activity using acetyl-lysine as substrate in presence of beta-NAD+ after 30 mins by reversed-phase HPLC analysis. In short, it runs like this:
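His₆-SIRT7 (570 nM) with yeast tRNA (3-fold molar excess over enzyme) and RNase inhibitor (~1 U/μL). Substrate: 1.8 mM H3 12-24 K18-acetyl peptide with 3 mM β-NAD⁺, in 50 mM Hepes pH 8.0, 150 mM NaCl, 1 mM DTT, no KCl or MgCl₂; 30 min at 37 °C. Acid quench, C18 HPLC at 214 nm; IC50 by Dixon plot.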

Data set [5] deals with T4, NAD-dependent protein deacetylase sirtuin-1 (Homo sapiens, UniProt Q96EB6).
T4 sequence (Q96EB6 whole entry): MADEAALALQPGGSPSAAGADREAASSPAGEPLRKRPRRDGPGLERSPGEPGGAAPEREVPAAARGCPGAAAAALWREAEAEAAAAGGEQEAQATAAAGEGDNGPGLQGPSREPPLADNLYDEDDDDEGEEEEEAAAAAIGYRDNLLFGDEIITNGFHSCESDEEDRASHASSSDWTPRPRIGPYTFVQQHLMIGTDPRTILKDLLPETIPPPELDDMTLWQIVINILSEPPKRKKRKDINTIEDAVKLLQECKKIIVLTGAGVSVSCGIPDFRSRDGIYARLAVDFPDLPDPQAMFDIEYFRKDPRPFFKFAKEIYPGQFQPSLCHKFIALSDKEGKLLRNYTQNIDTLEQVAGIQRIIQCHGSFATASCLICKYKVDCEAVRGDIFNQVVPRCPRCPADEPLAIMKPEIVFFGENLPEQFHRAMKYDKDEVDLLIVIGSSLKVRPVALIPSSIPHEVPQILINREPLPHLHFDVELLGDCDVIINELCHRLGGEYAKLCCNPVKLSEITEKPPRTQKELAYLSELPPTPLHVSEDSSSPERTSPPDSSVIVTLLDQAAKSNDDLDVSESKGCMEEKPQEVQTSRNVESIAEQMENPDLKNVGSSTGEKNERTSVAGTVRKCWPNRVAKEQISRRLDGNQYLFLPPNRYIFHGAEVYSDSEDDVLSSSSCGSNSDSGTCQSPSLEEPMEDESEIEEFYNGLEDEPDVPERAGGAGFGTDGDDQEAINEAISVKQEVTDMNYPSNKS
The data set is described as follows: Inhibition of His6/GST-tagged human SIRT1 deacetylation activity using SIRT1 acetyl-lysine as substrate in presence of beta-NAD+ after 10 mins by reversed-phase HPLC analysis. Put shortly: as §2

Data set [6] has as its target NAD-dependent protein deacylase sirtuin-5, mitochondrial (Homo sapiens, UniProt Q9NXA8). The data set is described as follows: Inhibition of His6-tagged human SIRT5 desuccinylation activity using succinyl-lysine as substrate in presence of beta-NAD+ after 5 mins by reversed-phase HPLC analysis. The settings on record: in the assay text read “GST-tagged” for “His6-tagged”. Put shortly:
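GST-SIRT5 (370 nM) with 0.88 mM succinyl-lysine peptide and 0.8 mM β-NAD⁺ in 50 mM Hepes pH 8.0, 137 mM NaCl, 2.7 mM KCl, 1 mM MgCl₂, 1 mM DTT; 5 min at 37 °C. Stopped with 100 mM HCl/0.16 M acetic acid; C18 HPLC at 214 nm, turnover <10%; IC50 by Dixon plot.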

In data set [7] the target is T5, NAD-dependent protein deacetylase sirtuin-1 (Homo sapiens) (UniProt Q96EB6).
T5 sequence (whole entry): T4 sequence (Q96EB6 whole entry)
The data set is described as follows: Inhibition of SIRT1 deacetylation activity in human HCT116 cells assessed as increase in acetylated p53 K382 level by Western blot analysis. It counts as cell-based. Conditions: HCT-116. In short, it runs like this:
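HCT116 cells (5 x 10⁵) in McCoy 5A with 10% FBS, treated 8 h at 37 °C at 0, 0.5, 2, 10, 50 and 100 μM final (water stock). Lysates run on SDS-PAGE, transferred to PVDF, probed with anti-acetyl-p53 K382 and anti-p53, HRP secondary, ECL detection.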

The target in data set [8] is NAD-dependent protein deacylase sirtuin-6 (Homo sapiens, UniProt Q8N6T7). Description: Inhibition of His6-tagged human SIRT6 demyristoylation activity using myristoyl-lysine substrate in presence of beta-NAD+ after 12 mins by reversed-phase HPLC analysis. In short, it runs like this: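 His₆-SIRT6 (313 nM) with 0.02 mM myristoyl-lysine peptide and 0.2 mM β-NAD⁺ in Hepes pH 8.0 buffer with NaCl, KCl, MgCl₂ and 1 mM DTT; 12 min at 37 °C. Acid quench, C18 HPLC at 214 nm, turnover <10%; IC50 from Dixon plots.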
Sequence of NAD-dependent protein deacylase sirtuin-6 (Q8N6T7 whole entry): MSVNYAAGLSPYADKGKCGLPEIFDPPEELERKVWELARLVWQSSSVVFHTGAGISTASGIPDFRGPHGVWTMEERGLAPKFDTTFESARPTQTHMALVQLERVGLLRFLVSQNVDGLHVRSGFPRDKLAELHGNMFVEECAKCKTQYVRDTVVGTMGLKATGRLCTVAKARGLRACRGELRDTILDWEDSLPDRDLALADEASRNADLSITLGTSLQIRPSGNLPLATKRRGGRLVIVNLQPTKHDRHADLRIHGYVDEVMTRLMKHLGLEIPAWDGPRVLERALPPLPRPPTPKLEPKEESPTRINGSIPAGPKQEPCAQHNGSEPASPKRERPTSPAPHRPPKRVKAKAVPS

Data set [9] is described as follows: Enzymatic stability assessed as pronase (unknown origin)-mediated compound hydrolysis at pH 7.3 measured up to 30 mins by HPLC method. It counts as ADME, Homo sapiens. Conditions: buffer, pH 7.3, 0.5 h. Put shortly: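 Compound solution in water (160 μM) mixed 1:1 with Streptomyces griseus pronase (8 ng/μL) in 100 mM Tris·HCl pH 7.3 at 37 °C. Aliquots quenched with 1.0 M acetic acid at 0, 2.5, 5, 10, 20 and 30 min, then C18 RP-HPLC at 214 nm; mean of two measurements.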

Data set [10] relates to MCF7. The data set is described as follows: Antiproliferative activity against human MCF7 cells assessed as cell growth inhibition at 100 uM measured after 72 hrs by MTT assay relative to control. In kind it is functional. Conditions: MCF7, 72 h, read-out: GI. Put shortly: as §1

Sequence of NAD-dependent protein deacylase sirtuin-5, mitochondrial (Q9NXA8 whole entry): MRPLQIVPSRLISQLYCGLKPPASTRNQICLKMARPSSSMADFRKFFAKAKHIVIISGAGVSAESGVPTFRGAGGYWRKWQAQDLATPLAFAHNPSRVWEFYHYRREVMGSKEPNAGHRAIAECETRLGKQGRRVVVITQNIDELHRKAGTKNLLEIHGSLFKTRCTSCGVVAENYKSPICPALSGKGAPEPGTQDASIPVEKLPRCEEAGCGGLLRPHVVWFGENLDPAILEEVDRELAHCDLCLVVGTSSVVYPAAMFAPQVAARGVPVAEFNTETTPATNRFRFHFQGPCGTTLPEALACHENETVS

On to `CSCC[C@@H]1NC(=O)[C@@H](NC(=O)[C@H](CCCCNC(C)=S)NC(=O)[C@@H]2Cc3ccc(cc3)OCCCC(=O)N[C@@H](Cc3c[nH]cn3)C(=O)N2)Cc2ccc(cc2)OCCCCCNC1=O`, for which the Activity result with MCF7 [1] and with SK-MEL-2 was “Dose-dependent effect” in each case. Further, the IC50 was found to be 0.72 µM in data set [2]; 0.253 µM in data set [3]; 78.9 µM in [4]; 0.54 µM in data set [5]; 443 µM in data set [6]; 390 µM in [8]. For the same molecule, the inhibition result in data set [7] was “Dose-dependent effect”. Also, the Stability entry in data set [9] is “Stable”.

`CSCC[C@@H]1NC(=O)[C@@H](NC(=O)[C@H](CCCCNC(C)=S)NC(=O)[C@H](CCCCN)NC(=O)[C@H](Cc2c[nH]cn2)NC(C)=O)Cc2ccc(cc2)OCCCNC1=O`: the 50% inhibitory concentration (IC50) in data set [3] was 60.8 µM; in data set [5] it was 34.3 µM.

With `CSCC[C@H](NC(=O)[C@H](CC(C)C)NC(=O)[C@H](CCCCNC(C)=S)NC(=O)[C@@H]1Cc2ccc(cc2)OCCCCCCCC(=O)N[C@@H](Cc2c[nH]cn2)C(=O)N1)C(N)=O`, the IC50 turned out to be 1.33 µM in [3] and 0.673 µM in data set [5].

For `CSCC[C@@H]1NC(=O)[C@@H](NC(=O)[C@H](CCCCNC(C)=S)NC(=O)[C@H](CCCCN)NC(=O)[C@H](Cc2c[nH]cn2)NC(C)=O)Cc2ccc(cc2)OCCCCCCCNC1=O`, the IC50 in data set [2] worked out at 217 µM; in data set [3] it was 25.5 µM; in data set [5], 22.6 µM.

With `CSCC[C@H](NC(=O)[C@H](CC(C)C)NC(=O)[C@H](CCCCNC(C)=S)NC(=O)[C@@H]1Cc2ccc(cc2)OCCCCCCCCCCC(=O)N[C@@H](Cc2c[nH]cn2)C(=O)N1)C(N)=O`, the IC50 in data set [2] is 1.1 µM; in [3] it was 4.31 µM; in [5], 1.25 µM.

`CC/C(=C(\c1ccccc1)c1ccc(OCCN(C)C)cc1)c1ccccc1` [TAMOXIFEN]: the inhibition of growth at 100 µM in the data set on MCF7 [10] was more than 80%.

As for `CSCC[C@H](NC(=O)[C@H](CC(C)C)NC(=O)[C@H](CCCCNC(C)=S)NC(=O)[C@@H]1Cc2ccc(cc2)OCCCC(=O)N[C@@H](Cc2c[nH]cn2)C(=O)N1)C(N)=O`, the IC50 was 0.75 µM in [2], 0.68 µM in [3] and 0.171 µM in data set [5].

Consider `CSCC[C@H](NC(=O)[C@H](CC(C)C)NC(=O)[C@H](CCCCNC(C)=S)NC(=O)[C@@H]1Cc2ccc(cc2)OCCCCCC(=O)N[C@@H](Cc2c[nH]cn2)C(=O)N1)C(N)=O`, for which the IC50 came to 1.03 µM in data set [3] and 0.646 µM in data set [5].

For the molecule `CSCC[C@@H]1NC(=O)[C@@H](NC(=O)[C@H](CCCCNC(C)=S)NC(=O)[C@H](CCCCN)NC(=O)[C@H](Cc2c[nH]cn2)NC(C)=O)Cc2ccc(cc2)OCCCCCCCCCCNC1=O`, the values for the IC50 in data set [2], in [3] and in data set [5] were 13.1 µM, 17.9 µM and 56.7 µM, respectively.

As for `CSCC[C@@H]1NC(=O)[C@@H](NC(=O)[C@H](CCCCNC(C)=S)NC(=O)[C@H](CCCCN)NC(=O)[C@H](Cc2c[nH]cn2)NC(C)=O)Cc2ccc(cc2)OCCCCCNC1=O`, the IC50 came out at 115 µM in data set [3] and 13.6 µM in data set [5].
